Data set [1] relates to Plasmodium chabaudi. Briefly: Antimalarial activity against Plasmodium chabaudi chabaudi in C57BL/6J mice (Mus musculus) assessed as parasitemia on day 14 at 0.1 mg, intraperitoneally for 4 days. The data set is classed as functional.
Data set [2] concerns Mus musculus. Briefly: Toxicity in Plasmodium chabaudi chabaudi infected C57BL/6J mice (Mus musculus) at 2 mg, intraperitoneally twice daily after 7 days. Format: organism-based. Conditions: in vivo, ip, 168 h.
The test system of data set [3] is Mus musculus. Briefly: Toxicity in Plasmodium chabaudi chabaudi infected C57BL/6J mice (Mus musculus) at 0.1 mg, intraperitoneally twice daily after 4 days. Format: organism-based. Conditions: in vivo, ip, 96 h.
Data set [4] relates to Plasmodium falciparum. Description: Antimalarial activity after 48 hrs against multidrug-resistant Plasmodium falciparum Dd2 by [3H]hypoxanthine uptake. Format: functional, organism-based.
The subject of data set [5] is Plasmodium falciparum. Briefly: Antimalarial activity after 48 hrs against Plasmodium falciparum D10 by [3H]hypoxanthine uptake. The data set is classed as functional, organism-based.
The test system of data set [6] is Plasmodium falciparum. Briefly: Antimalarial activity after 48 hrs against drug-sensitive Plasmodium falciparum 3D7 by [3H]hypoxanthine uptake. Format: functional, organism-based.
The nature of data set [7]: Inhibition of Plasmodium falciparum recombinant M17 LAP. The procedure, abridged: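 His-tagged PfLAP expressed in baculovirus-infected Sf9 cells and Ni-agarose purified. The enzyme was Co2+-activated (1 mM CoCl2, 50 mM Tris-HCl pH 8.0, 20 min) and H-Leu-NHMec hydrolysis was read at ex 370/em 460 nm, 37 °C. Ki came from Dixon plots of initial rates (26 nM enzyme, 2.5–100 µM substrate, 2.44–78.13 nM inhibitor). For time-dependent binding, Ki* came from steady-state progress curves (2 µM substrate, 19.53–312.5 nM).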

Data set [8] relates to Plasmodium chabaudi. Briefly: Antimalarial activity against Plasmodium chabaudi chabaudi in C57BL/6J mice (Mus musculus) assessed as parasitemia on day 8 at 2 mg, intraperitoneally twice daily for 7 days. Format: functional.
Data set [9] relates to Plasmodium chabaudi. Description: Antimalarial activity against Plasmodium chabaudi chabaudi in C57BL/6J mice (Mus musculus) assessed as parasitemia on day 11 at 2 mg, intraperitoneally twice daily for 7 days. Format: functional.
Data set [10] relates to Plasmodium chabaudi. Description: Antimalarial activity against Plasmodium chabaudi chabaudi in C57BL/6J mice (Mus musculus) assessed as reduction of parasitemia on day 11 at 2 mg, intraperitoneally twice daily for 7 days relative to control. Format: functional. More on the design: scale not given: the % may be the effect or the level left.

Structures are written as SMILES. Some results are limits rather than exact numbers.

Take `CCN(CC)CCCC(C)Nc1ccnc2cc(Cl)ccc12` (stereo not given) [CHLOROQUINE]: the Activity was 6.9% with Plasmodium chabaudi [1], “Non-toxic” with Mus musculus [2] and “Non-toxic” in the data set on Mus musculus [3].

By IC50 is commonly meant the concentration that gives 50% inhibition. As usually defined, the Ki is the dissociation constant of the complex between target and ligand, obtained from inhibition or displacement. As to `CC(C)C[C@H](CP(=O)(O)[C@H](N)CC(C)C)C(=O)O`, the IC50 in the data set with Plasmodium falciparum [4], in the data set with Plasmodium falciparum [5] and in the data set with Plasmodium falciparum [6] was greater than 100 µM throughout. The Ki in data set [7] stood at 0.0973 µM.

On to `CC(C)C[C@H](NC(=O)[C@@H](O)[C@H](N)Cc1ccccc1)C(=O)O.Cl` [BESTATIN HYDROCHLORIDE], for which the figures for the Activity with Plasmodium chabaudi [8], with Mus musculus [2] and with Mus musculus [3] were 29.7%, “Non-toxic” and “Non-toxic”, respectively. The IC50 in the data set with Plasmodium falciparum [4] was 12 µM; in the data set on Plasmodium falciparum [5] it was 11 µM; with Plasmodium falciparum [6], 8 µM. For the same molecule, the Ki in [7] was 0.025 µM.

With `N[C@H](CCc1ccccc1)P(=O)(O)C[C@@H](Cc1ccccc1)C(=O)O`, the IC50 was 20 µM in the data set on Plasmodium falciparum [4], 46 µM in the data set on Plasmodium falciparum [5] and 24 µM with Plasmodium falciparum [6]. The Ki in data set [7] was determined as 0.0132 µM. The Activity is listed as 3.6% in the data set with Plasmodium chabaudi [9], 92% in the data set on Plasmodium chabaudi [10], “Non-toxic” with Mus musculus [2] and “Non-toxic” with Mus musculus [3].

Turning to `N[C@H](CCc1ccccc1)P(=O)(O)C[C@@H](Cc1ccc(O)cc1)C(=O)O`, the IC50 with Plasmodium falciparum [4] turned out to be 13 µM; in the data set on Plasmodium falciparum [5], 47 µM; in the data set on Plasmodium falciparum [6], 19 µM. Further, in [7], the Ki was found to be 0.0104 µM.

For `N[C@H](CCc1ccccc1)P(=O)(O)CCC(=O)O`, the IC50 in the data set on Plasmodium falciparum [4], with Plasmodium falciparum [5] and in the data set on Plasmodium falciparum [6] was greater than 100 µM in each case. Further, in data set [7], the inhibition constant Ki stood at 0.525 µM.
